Experimental data reported in ChEMBL document CHEMBL5303300, “EUbOPEN Chemogenomics Library - Multiplex” (2023).
Where “and” joins values, the source holds several entries; their conditions need not be identical. Equal entries are not always repeated.

Columns and labels:
U2OS = assay: Multiplex assay against U2OS; type: toxicity, cell-based; settings: human, number of replicates 2
Summary of the method: (§1)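 Cells stained live at seeding with Hoechst33342, BioTracker Green Microtubule Cytoskeleton Dye, MitoTracker Red and Annexin V Alexa Fluor 680 were imaged on a CQ1 microscope at 37°C and 5% CO2 after compound addition. Their classification by CellPathfinder machine-learning gating ran from Hoechst high-intensity objects versus normal cells, to healthy, pyknosed or fragmented nuclei among normal cells, to mitotic or apoptotic among pyknosed cells. Tubulin, mitochondrial-mass and membrane-permeability phenotypes are per cents of healthy-nucleus cells.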

Fibroblast = assay: Multiplex assay against human fibroblast; type: toxicity, cell-based; settings: number of replicates 2; summary of the method: as §1
[1] = 12 h, 1 µM, compound concentration 1 uM
[2] = 12 h, 10 µM, compound concentration 10 uM
[3] = 24 h, 1 µM, compound concentration 1 uM
[4] = 24 h, 10 µM, compound concentration 10 uM
[5] = 48 h, 1 µM, compound concentration 1 uM
[6] = 48 h, 10 µM, compound concentration 10 uM

## CN[C@@H]1CC[C@@H](c2ccc(Cl)c(Cl)c2)c2ccccc21.Cl
U2OS; [1]
  Population Apoptotic (%): 66% and 62%
  Population Fragmented Nuclei (%): 4% and 9%
  Population Healthy Nuclei (%): 82% and 78%
  Population Hoechst High Intensity Objects (%): 0%
  Population Membrane Permeable-Phenotype (%): 4% and 9%
  Population Mitotic Cells (%): 33% and 37%
  Population Normal (%): 100%
  Population Pyknosed Nuclei (%): 13% and 12%
  Population Tubulin-Different-Phenotype (%): 52% and 43%
U2OS; [2]
  Population Apoptotic (%): 83% and 60%
  Population Healthy Nuclei (%): 33% and 57%
  Population Hoechst High Intensity Objects (%): 0%
  Population Membrane Permeable-Phenotype (%): 30%
  Population Mitochondria Different-Phenotype (%): 53% and 50%
  Population Mitotic Cells (%): 16% and 40%
  Population Normal (%): 100%
  Population Pyknosed Nuclei (%): 30% and 32%
  Population Tubulin-Different-Phenotype (%): 84% and 73%
U2OS; [3]
  Population Apoptotic (%): 60% and 71%
  Population Fragmented Nuclei (%): 1% and 7%
  Population Healthy Nuclei (%): 84% and 81%
  Population Hoechst High Intensity Objects (%): 0%
  Population Membrane Permeable-Phenotype (%): 2% and 1%
  Population Mitochondria Different-Phenotype (%): 6% and 1%
  Population Mitotic Cells (%): 39% and 28%
  Population Normal (%): 100%
  Population Pyknosed Nuclei (%): 14% and 10%
  Population Tubulin-Different-Phenotype (%): 63% and 33%
U2OS; [4]
  Population Apoptotic (%): 90% and 75%
  Population Hoechst High Intensity Objects (%): 0%
  Population Membrane Permeable-Phenotype (%): 42% and 33%
  Population Mitochondria Different-Phenotype (%): 100% and 63%
  Population Mitotic Cells (%): 10% and 25%
  Population Normal (%): 100%
  Population Pyknosed Nuclei (%): 50% and 35%
  Population Tubulin-Different-Phenotype (%): 100% and 75%
U2OS; [5]
  Population Apoptotic (%): 85% and 52%
  Population Fragmented Nuclei (%): 2%
  Population Healthy Nuclei (%): 85% and 76%
  Population Hoechst High Intensity Objects (%): 0%
  Population Membrane Permeable-Phenotype (%): 1%
  Population Mitochondria Different-Phenotype (%): 3% and 1%
  Population Normal (%): 99% and 100%
  Population Pyknosed Nuclei (%): 11% and 20%
  Population Tubulin-Different-Phenotype (%): 72% and 37%
U2OS; [6]
  Population Apoptotic (%): 88% and 79%
  Population Fragmented Nuclei (%): 31% and 16%
  Population Hoechst High Intensity Objects (%): 0%
  Population Membrane Permeable-Phenotype (%): 40% and 45%
  Population Mitochondria Different-Phenotype (%): 60% and 65%
  Population Mitotic Cells (%): 11% and 20%
  Population Normal (%): 100%
  Population Pyknosed Nuclei (%): 57% and 37%
  Population Tubulin-Different-Phenotype (%): 100% and 74%
Fibroblast; [1]
  Population Apoptotic (%): 43% and 37%
  Population Fragmented Nuclei (%): 14% and 18%
  Population Healthy Nuclei (%): 55% and 62%
  Population Hoechst High Intensity Objects (%): 0%
  Population Membrane Permeable-Phenotype (%): 12% and 9%
  Population Mitochondria Different-Phenotype (%): 2% and 0%
  Population Mitotic Cells (%): 56% and 62%
  Population Normal (%): 100% and 99%
  Population Pyknosed Nuclei (%): 29% and 19%
  Population Tubulin-Different-Phenotype (%): 37% and 20%
  Total Cell Count: 194
Fibroblast; [2]
  Population Apoptotic (%): 28% and 53%
  Population Fragmented Nuclei (%): 17% and 15%
  Population Healthy Nuclei (%): 56% and 55%
  Population Hoechst High Intensity Objects (%): 0%
  Population Membrane Permeable-Phenotype (%): 11% and 8%
  Population Mitochondria Different-Phenotype (%): 10% and 14%
  Population Mitotic Cells (%): 71% and 46%
  Population Normal (%): 100% and 99%
  Population Pyknosed Nuclei (%): 26% and 28%
  Population Tubulin-Different-Phenotype (%): 82% and 77%
Fibroblast; [3]
  Population Apoptotic (%): 43% and 40%
  Population Fragmented Nuclei (%): 16% and 17%
  Population Healthy Nuclei (%): 57% and 65%
  Population Hoechst High Intensity Objects (%): 0% and 1%
  Population Membrane Permeable-Phenotype (%): 8% and 2%
  Population Mitochondria Different-Phenotype (%): 1% and 4%
  Population Mitotic Cells (%): 56% and 60%
  Population Normal (%): 99% and 98%
  Population Pyknosed Nuclei (%): 25% and 16%
  Population Tubulin-Different-Phenotype (%): 39% and 19%
Fibroblast; [4]
  Population Apoptotic (%): 53% and 65%
  Population Fragmented Nuclei (%): 13% and 15%
  Population Healthy Nuclei (%): 56% and 53%
